Shown are actives, neighbours in structure and some others; about 3.7% of the full set was active somewhere.
rCAG binder: binds r(CAG) RNA repeats; r(CAG) RNA repeat, TO-PRO-1 dye displacement fluorescence; 370,000 compounds, 1.3% hits; inhibition, % at 3 µM;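 active = inhibition above the plate cutoff, the mean of all test compounds on that plate plus 3 SD, cut at about 35% in these data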;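 also: 0% = DMSO alone and 100% = 100 µM mitoxantrone as full dye displacement; higher means more dye released from RNA so lower well fluorescence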
NS3 helicase inh: inhibitors of Hepatitis C virus NS3 helicase; AID 1800; NS3 helicase DNA unwinding, Cy5 molecular beacon fluorescence; inhibition, % at 10.9 µM; 290,000 compounds, 0.56% hits;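 active = inhibition above the mean of all tested compounds plus 3 SD, set per campaign, cut at about 35% in these data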;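 also: 0% = DMSO wells and 100% = thioflavine S control wells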
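System: Hepatitis C virus NS3 helicase domain fragment enzyme | Reagent: Annealed dual-labelled DNA beacon duplex, ATP-started | Compound dosing: 10.9 µM single point, 0.8% DMSO | Incubation: 1 h reaction at 25 °C, ATP-initiated | Technique: Cy5 fluorescence | Evaluation: Percent inhibition from t60/t0 fluorescence ratio | Benchmarks: Low DMSO, high thioflavine S at 110 µM | Replication: Singlicate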
HCV core dimer: blocks dimerization of HCV core protein; inhibition, % at 5 µM; TR-FRET GST/Flag-core106 dimerization, 1536-well; 300,000 compounds, 0.33% hits;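 active = inhibition above the mean of all tested compounds plus 3 SD, set per screening campaign, cut at about 45% in these data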
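Assay system: Tagged HCV core106 pair (GST and Flag) | Buffer or medium: KF-containing HEPES buffer, pH 7.45, DTT, CHAPS, BSA | Also added: Eu donor and XL665 acceptor anti-tag antibodies | Dosing: One concentration, 5 µM, in 0.5% DMSO | Timing: 4 h at 22.5 °C | Technique: TR-FRET 671 and 617 nm emission | Repeats: Singlicate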
TAAR1 ag: agonists of human TAAR1; CHO RD-HGA16 TAAR1, Fluo-8 calcium fluorescence; vehicle wells 0%, saturating PEA agonist 100%; activation, % at 3 µM; 360,000 compounds, 0.99% hits;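 active = activation above the mean activation of all test compounds in the run plus 3 SD, cut at about 38% in these data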
Target sequence (Q96RJ0 whole entry, looked up): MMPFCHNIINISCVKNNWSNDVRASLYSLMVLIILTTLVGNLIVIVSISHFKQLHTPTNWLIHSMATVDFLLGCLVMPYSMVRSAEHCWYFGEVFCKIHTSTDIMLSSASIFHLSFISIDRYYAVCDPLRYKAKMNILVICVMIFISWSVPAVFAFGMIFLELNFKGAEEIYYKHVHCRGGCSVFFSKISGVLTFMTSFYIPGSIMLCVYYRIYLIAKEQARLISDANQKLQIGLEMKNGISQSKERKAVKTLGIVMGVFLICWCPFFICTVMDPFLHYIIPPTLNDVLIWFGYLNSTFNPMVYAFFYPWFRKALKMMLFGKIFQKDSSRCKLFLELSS
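System: CHO RD-HGA16 cells carrying human TAAR1 plus Gα16; Incubation: 17-24 h seeding, 75 min 37 °C dye, 30 min RT; Measured by: Fluo-8 fluorescence, 5 s baseline then 140 s kinetic read; Control set: DMSO and PEA EC100; Replication: single well for each compound.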
TAAR1 antag: antagonists of human TAAR1. CHO RD-HGA16 TAAR1, Fluo-8 calcium fluorescence, antagonist. inhibition, % at 3 µM. 360,000 compounds, 1.5% hits. AID 624466;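 active = inhibition above a per-plate cutoff, the mean inhibition of test compounds on that plate plus 3 SD, cut at about 49% in these data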;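 also: 0% = DMSO plus EC80 beta-PEA response and 100% = DMSO alone without agonist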
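Material: RD-HGA16 CHO cells with stable hTAAR1 and Gα16; Dosing: single nominal final test compound concentration of 3 µM; Schedule: seeding 17-24 h prior, 75-min 37 °C, 30-min RT dye loading; Detection: kinetic Fluo-8 calcium fluorescence measurement; Measure: % inhibition from peak post-agonist over basal fluorescence ratio; Benchmarks: vehicle and agonist controls.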
NS3 helicase cf: HCV NS3 helicase inhibition, confirmation assay; shares compounds with NS3 helicase inh; NS3 helicase DNA unwinding, Cy5 molecular beacon fluorescence; inhibition, % at 10.9 µM; 1,600 compounds, 31% hits;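 active = inhibition above the mean of all tested compounds plus 3 SD, cutoff set per campaign, cut at about 36% in these data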
DNA FID counter: displaces DNA intercalator in HCV helicase counter-screen; shares compounds with NS3 helicase inh; DNA fluorescent intercalator displacement, fluorescence; inhibition, % at 7.9 µM; 1,600 compounds, 4% hits; AID 1945; in the data active = inhibition above about 37%;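 also: 0% = vehicle and 100% = reference compound; higher means more displacement of ethidium bromide from the DNA hairpin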
DNA FID DR: counter-screen for HCV NS3 helicase inhibitors: DNA intercalator displacement dose response. AID 2172. shares compounds with NS3 helicase inh. fluorescent intercalator displacement from DNA, fluorescence. 120 tested, under 10 active. IC50, µM; call rule not given here
An asterisk follows results filed as active; i = inactive; x = no result shown.

SMILES	rCAG binder	NS3 helicase inh	HCV core dimer	TAAR1 ag	TAAR1 antag	NS3 helicase cf	DNA FID counter	others
Fc1ccccc1/C=N/n1c(COc2ccccc2)n[nH]c1=S	13	50*	2	-1	-3	9	-12
CC(=O)Oc1cc2cccc(OC(C)=O)c(=O)c2c(OC(C)=O)c1OC(C)=O	x	53*	-16	x	x	-7	8
COc1ccccc1C(=O)N=Nc1c(O)[nH]c2ccc([N+](=O)[O-])cc12	10	-4	x	3	-13	x	x
COc1cc(-c2ccc3c(=O)c4ccccc4n(C)c3c2)cc(OC)c1OC	2	-11	17	20	40	x	x
COC[C@@H]1CCCN1c1cccc2c1S(=O)(=O)N(C1CC1)CC[C@@H](C)O2	11	x	x	x	x	x	x
COc1cc(CC(CC(=O)O)CC(C)OCc2ccccc2)cc(OC)c1 (stereo not drawn)	10	39*	-8	3	6	-12	-41
Cc1cc(C)c(NC(=O)CSc2nc3ccc(N4C(=O)c5ccccc5C4=O)cc3s2)c(C)c1	0	-7	8	8	10	x	x
Cc1ccc(NC(=O)CN2C(=O)N/C(=C/c3ccco3)C2=O)cc1	21	39*	53*	9	-3	9	7
COc1ccc(/C=C/c2ccc3c(Br)ccc(O)c3n2)cc1	16	6	0	6	1	x	x
C[C@@H]1COc2cc(Br)ccc2S(=O)(=O)N1Cc1cn(Cc2ccccc2)nn1	3	x	x	x	x	x	x
COC(=O)[C@]12C=CCN1[C@@H](c1ccc(C(F)(F)F)cc1)c1c(c3ccccc3n1S(=O)(=O)c1ccc(C)cc1)C2	26	x	x	x	x	x	x
Cc1[nH]n(C(N)=S)c(=O)c1N=Nc1cccc(Cl)c1	7	58*	-6	1	1	-20	17
COCCNC(=O)C(c1cccs1)N(Cc1ccccc1)C(=O)Cn1nnc2ccccc21 (stereo not drawn)	-5	-4	-4	17	2	x	x
O=C(NNC(=O)c1ccc(Cl)c(Cl)c1)c1ccncc1	1	x	1	0	5	x	x
CCN(CC)C(=O)CSc1nc(-c2ccco2)cc(C(F)(F)F)c1C#N	2	-8	7	1	-18	x	x
CCn1c(/C=C/c2ccc(O)cc2)nc2ccccc2c1=O	1	-9	1	5	31	x	x
O=C(COC(=O)CCc1c[nH]c2ccccc12)NCc1ccccc1	-1	43*	-4	3	11	9	-26
CCCCCCOc1ccc(C(=O)O)cc1C#N	8	38*	1	10	-13	16	-8
Cc1cccc(CN2CCN(C3CN(Cc4cn(Cc5ccc(C(F)(F)F)cc5)nn4)S(=O)(=O)C3)CC2)c1 (stereo not drawn)	-2	x	x	7	2	x	x
O=[N+]([O-])c1ccc(/C=C/c2ccc3cccc(O)c3n2)cc1	18	50*	7	5	7	4	7
Cc1cc(C)nc(NS(=O)(=O)c2ccc(NC(=O)c3ccc(N4C(=O)CCC4=O)cc3)cc2)n1	5	60*	-14	0	-17	-21	12
Cc1cc(N2CCOCC2)ccc1/C=C1\SC(=O)N(C(C)C)C1=O	-5	-1	-7	8	1	x	x
COc1ccc([N+](=O)[O-])cc1NCc1cccc([N+](=O)[O-])c1	3	41*	-2	-1	4	-6	23
Cc1cccc(C)c1NC(=O)CNc1ccccc1	10	-7	0	2	-12	x	x
O=C(O)CCNc1ccc(NCCC(=O)O)c2c1C(=O)c1ccccc1C2=O	19	60*	-126	2	-14	35	4
COc1ccccc1C(=O)CC(=O)C(=O)Nc1cccc([N+](=O)[O-])c1C	8	37*	5	1	5	-33	-17
Cc1nccn1CC(=O)N/N=C/c1c[nH]c2ccccc12	6	10	-2	25	-35	x	x
Cc1ccccc1Cn1cc(COC(=O)NCCc2ccccc2)nn1	0	x	x	x	x	x	x

Screening data as filed in PubChem.
